# Structures can show the parent of a compound that is named as a salt. Active and inactive are the calls of the source. No cut-off for these calls is given here.
# Experiments:
# HL-60 = test: Cytotoxicity against human HL60 cells; assay type: functional, cell-based
# Method in brief: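 Growth of human tumour cells measured by the MTT or SRB method, with adriamycin as the positive control.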
# [1] = Inhibition of LPS-induced NF-kappaB (unknown origin) activation transfected in mouse RAW264.7 cells preincubated for 2 hrs followed by LPS challenge measured after 4 hrs by luciferase reporter gene assay; assay type: cell-based
# Method in brief: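 RAW264.7 cells were seeded at 2.5 × 10^5 per well and held at 37 °C for 24 h. They were then transiently transfected with pNF-κB-Luc plasmid (0.5 μg/well) using lipofectamine 2000. After 24 h, compounds were added for 2 h, then LPS (0.1 μg/mL) for a further 4 h. Read-out was Steady-Glo luciferase, with PDTC as the positive control, and IC50 was derived.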
# A549 = test: Cytotoxicity against human A549 cells
Compound,Activity (HL-60),IC50 [1] [µM],IC50 (HL-60) [µM],IC50 (A549) [µM]
CC(C)=CCC[C@](C)(O)[C@H](O)CC[C@](C)(O)[C@@H]1CC2=C(CC[C@@H](O)C2=O)O1,inactive,62,,
C/C(C=O)=C\CC[C@@H](C)C1=CC[C@@]2(C)OC3=C(C[C@@H]12)C(=O)[C@H](O)CC3,inactive,39,,
CO[C@@H]1C[C@H](O)C2=C(C[C@H]3[C@H](C(C)(O)CCC=C(C)C)CC[C@@]3(C)O2)C1=O (stereo partly drawn) [TRICYCLOALTERNARENE B],inactive,76,,
COc1ccc(O)c(C/C=C(\C)CC/C=C(\C)CC[C@@H](O)C(C)(C)O)c1O [(+)-MONOCYCLOALTERNARENE A],inactive,45,,
C/C(=C\CC[C@](C)(O)[C@@H]1CC2=C(O1)[C@H](O)CCC2=O)CC/C=C(\C)C(=O)O,inactive,67,,
C/C(=C\CC[C@]1(C)OC2=C(C[C@@H]1O)C(=O)CC[C@H]2O)CC/C=C(\C)C(=O)O,inactive,> 100,,
C/C(=C\CC[C@](C)(O)[C@@H]1CC2=C(CC[C@@H](O)C2=O)O1)CC/C=C(\C)C(=O)O,inactive,85,,
"S=C(S)N1CCCC1 [PYRROLIDINE DITHIOCARBAMIC ACID, AMMONIUM SALT]",,3,,
C/C(=C\CC[C@@H](C)C1=CC[C@@]2(C)OC3=C(C[C@@H]12)C(=O)[C@H](O)CC3)CO,inactive,50,,
CC(C)=CCC[C@H](C)[C@@H]1CC[C@](C)(O)[C@]12CC1=C(O2)[C@H](O)CCC1=O [TRICYCLOALTERNARENE A],inactive,52,,
C/C(=C\Cc1cc(C(=O)O)cc(O)c1O)CC/C=C(\C)CC[C@@H](O)C(C)(C)O [(+)-MONOCYCLOALTERNARENE B],inactive,47,,
C/C(=C\CC[C@]1(C)OC2=C(C[C@@H]1O)C(=O)[C@H](O)CC2)CC/C=C(\C)C(=O)O,inactive,> 100,,
CC(C)=CCCC(C)(O)[C@@H]1CC[C@@]2(C)OC3=C(C[C@@H]12)C(=O)CC[C@H]3O (stereo partly drawn) [TRICYCLOALTERNARENE C],inactive,75,,
CO[C@@H]1C[C@H](O)C(O)=C(C/C=C(\C)CC/C=C(\C)CCCC(C)C(=O)O)C1=O (stereo partly drawn),inactive,42,,
COc1cccc2c1C(=O)c1c(O)c3c(c(O)c1C2=O)C[C@@](O)(C(=O)CO)C[C@@H]3O[C@H]1C[C@H](N)[C@H](O)[C@H](C)O1 [DOXORUBICIN],,,0.09,0.35
C/C(=C\CC[C@](C)(O)[C@@H]1CC2=C(CC[C@@H](O)C2=O)O1)CC[C@@H](O)C(C)(C)O,inactive,70,,
CO[C@@H]1C[C@H](O)C(O)=C(C/C=C(\C)CC/C=C(\C)CC/C=C(\C)C(=O)O)C1=O,inactive,58,,

# Source: ChEMBL document CHEMBL2429733, “Meroterpenoids with diverse ring systems from the sponge-associated fungus Alternaria sp. JJY-32” (J Nat Prod, 2013)
